DNMT1 inh = human DNMT1 methyltransferase inhibitors, primary screen, biochemical, molecular beacon, fluorescence, HinP1I cleavage, uHTS | DNA (cytosine-5)-methyltransferase 1 (Homo sapiens), P26358 | inhibition (reported as % activation of signal), % at 10 µM | actives 0.83% (n = 360,000) | AID 588458, 2011; in the data active = inhibition above about 50%
SUMO1-SIM PPI = modulators of SUMO1 protein-protein interactions, primary screen, biochemical, uHTS | SUMO1 binding to a labelled peptide, TR-FRET, 1 h | Small ubiquitin-related modifier 1 (Homo sapiens), P63165 | inhibition, % at 20 µM | actives 0.33% (n = 360,000); in the data active = inhibition above about 37%
Target sequence (P63165 whole entry, looked up): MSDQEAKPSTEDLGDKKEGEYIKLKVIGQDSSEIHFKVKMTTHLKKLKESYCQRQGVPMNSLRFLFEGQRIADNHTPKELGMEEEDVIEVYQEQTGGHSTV
LMPTP inh = LMPTP phosphatase inhibitors, primary screen, biochemical, fluorescence intensity, uHTS; Low molecular weight phosphotyrosine protein phosphatase (Homo sapiens), P24666; recombinant LMPTP-A, OMFP fluorogenic substrate; inhibition, % at 20 µM; actives 0.22% (n = 360,000); AID 651560, 2012;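 active = compounds that cut the enzyme signal by at least half of the control window in the single-dose screen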;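 also: plate controls were DMSO wells with enzyme plus substrate for no effect and substrate without enzyme for full effect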
Target sequence (P24666 whole entry, looked up): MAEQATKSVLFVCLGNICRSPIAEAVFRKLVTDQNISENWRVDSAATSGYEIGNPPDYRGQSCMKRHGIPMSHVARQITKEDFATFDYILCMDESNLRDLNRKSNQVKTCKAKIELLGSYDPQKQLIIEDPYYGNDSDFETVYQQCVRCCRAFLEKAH
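Test system: LMPTP-A, protein tyrosine phosphatase of low molecular weight; Input: 0.625 nM enzyme; Incubation: 50 min dark incubation at room temperature; Signal: endpoint fluorescence intensity from OMFP dephosphorylation; Read-out basis: % inhibition versus control wells.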
STEP block = STEP phosphatase inhibitors, primary screen, biochemical, fluorescence intensity, uHTS. Tyrosine-protein phosphatase non-receptor type 5 (Homo sapiens), P54829. recombinant STEP, OMFP fluorogenic substrate. inhibition, % at 20 µM. actives 0.25% (n = 360,000);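 active = inhibition at 20 µM, scaled per plate between control wells, above about 37%, limit read from the data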;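 also: 0% = DMSO with enzyme and substrate and 100% = substrate only without enzyme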
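material = STEP tyrosine phosphatase | reagent = fluorogenic phosphatase substrate OMFP at 25 µM final | doses = single compound dose of 20 µM, 1% DMSO final | schedule = 20 min reaction, room temperature, in the dark | measured by = fluorescence, 480/540 nm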
Scp1 inh = Scp-1 phosphatase inhibitors, primary screen, biochemical, colorimetric, uHTS; Carboxy-terminal domain RNA polymerase II polypeptide A small phosphatase 1 (Homo …; inhibition, % at 20 µM; Recombinant Scp1, phosphopeptide, malachite green phosphate absorbance; actives 0.88% (n = 340,000);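 active = inhibition above about 50% at 20 µM, limit read from the data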;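 also: plate controls were DMSO wells with enzyme for no effect and wells lacking enzyme for full effect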
Target sequence (Q9GZU7 76-261 limits assumed): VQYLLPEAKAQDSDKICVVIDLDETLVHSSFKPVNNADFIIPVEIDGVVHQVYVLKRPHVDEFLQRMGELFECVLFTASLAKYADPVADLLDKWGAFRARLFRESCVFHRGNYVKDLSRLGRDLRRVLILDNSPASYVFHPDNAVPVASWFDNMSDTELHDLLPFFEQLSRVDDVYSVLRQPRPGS
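Times: enzyme reaction 45 min at room temperature, colour 5 min, stabilisation 30 min. Material: SCP-1 catalytic fragment, aa 76-261. Medium: Acidic Tris acetate buffer with magnesium and detergent. Signal: colorimetric free-phosphate detection, absorbance 630 nm. Read-out basis: % inhibition of SCP-1 phosphate liberation. Reagent: Phosphorylated 17-residue peptide substrate.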
Scp-1 conf = Scp-1 phosphatase inhibitors, retest, confirmation, biochemical, colorimetric, single concentration; recombinant SCP-1 catalytic domain, phosphate release, malachite green absorbance; actives 61% (n = 2,500); inhibition, % at 20 µM; shares compounds with Scp1 inh;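 also: plate controls were DMSO with enzyme for no effect and buffer wells lacking enzyme for full effect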
MG interference = colorimetric readout interference by compounds, confirmation, artefact control for Scp-1 inhibitor project, biochemical, single concentration; Colorimetric interference counterscreen, malachite green absorbance 630 nm; apparent inhibition (interference), % at 20 µM; shares compounds with Scp1 inh; 2,500 tested, under 10 active;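 also: compounds added after enzyme reaction finished so only phosphate colour detection is probed; plate controls were DMSO wells with completed Scp-1 reaction for no effect and substrate wells lacking enzyme for full effect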
Scp-1 Tm shift = Scp-1 binding by thermal shift, confirmation, orthogonal assay for Scp-1 inhibitor project, biophysical, differential scanning fluorimetry. thermal shift relative to vanadate control, % at 40 µM. AID 540329, 2011. Recombinant SCP1, Sypro Orange thermal shift Tm. shares compounds with Scp1 inh. actives 25% (n = 1,500);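 active = substances whose mean melting-temperature shift, as a percentage of the reference inhibitor's shift, reaches about 5.3%, limit read from the data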;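 also: 0% = Tm of DMSO wells and 100% = Tm with sodium orthovanadate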
An asterisk follows results filed as active. Sampled rows, rich in hits. Any-hit rate of the full collection: about 1.7%.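 The calls were made as follows, unless noted: active = inhibition of at least 30% at 20 µM; inactive = the rest.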

For CCC(C)C1Nc2ccc(C(=O)NCc3ccc4c(c3)OCO4)cc2NC1=O (stereo not drawn) the results were DNMT1 inh 0, SUMO1-SIM PPI -9, LMPTP inh 0, STEP block 0, Scp1 inh -6, Scp-1 conf -4 and MG interference -5.
`O=C(Nc1cccc(NC(=O)c2ccccc2Cl)c1)c1ccco1` gave DNMT1 inh 1, SUMO1-SIM PPI 3, LMPTP inh 0, STEP block 1 and Scp1 inh -10.
`CCN(CC)S(=O)(=O)c1ccc(N2CCOCC2)c(NC(=O)c2c3c(nc4ccccc24)CCC3)c1` gave DNMT1 inh 65*, SUMO1-SIM PPI -2, LMPTP inh 10, STEP block 0, Scp1 inh 68*, Scp-1 conf 48*, MG interference -13 and Scp-1 Tm shift 5.
Cc1ccc(-n2[nH]c(C)c(/C=N/Nc3ccc([N+](=O)[O-])cc3[N+](=O)[O-])c2=O)cc1 was read as DNMT1 inh -26, SUMO1-SIM PPI -11, LMPTP inh 10, STEP block 19, Scp1 inh 61*, Scp-1 conf 80*, MG interference -14 and Scp-1 Tm shift 11*.
Screening COCCN(C(=O)CSc1nnc(-c2cccc(F)c2)n1N)c1c(N)n(CC(C)C)c(=O)[nH]c1=O returned DNMT1 inh 1, SUMO1-SIM PPI 0, LMPTP inh 2, STEP block 3 and Scp1 inh -6.
C[C@@H]1CC=C[C@@H]2[C@H]1C(=O)N(Cc1ccccc1)[C@H]2c1cccc(C#Cc2ccccc2)c1 was read as DNMT1 inh 3, SUMO1-SIM PPI -1, LMPTP inh 5, STEP block 2, Scp1 inh 70*, Scp-1 conf 42*, MG interference -22 and Scp-1 Tm shift -16.
Screening CCOC(=O)c1cn(CC)c2cc3c(cc2c1=O)OCO3 returned DNMT1 inh -2, SUMO1-SIM PPI 8, LMPTP inh 0, STEP block -1, Scp1 inh 64*, Scp-1 conf -12 and MG interference -5.
For N#Cc1cccc(S(=O)(=O)NCc2nnc3ccccn23)c1 the results were DNMT1 inh -1, SUMO1-SIM PPI -12, LMPTP inh -3, STEP block 0 and Scp1 inh -4.
For COC(=O)c1cc2c(n1S(=O)(=O)c1ccc(C)cc1)C(=O)C(=O)c1[nH]cc(C(=O)OCc3ccccc3)c1-2 the results were DNMT1 inh 82*, SUMO1-SIM PPI -4, LMPTP inh 0, STEP block 1 and Scp1 inh -3.
COc1cc(C(=O)OCC(=O)c2c(N)n(C)c(=O)n(C)c2=O)ccc1OCCC(C)C was read as DNMT1 inh 5, SUMO1-SIM PPI -1, LMPTP inh 1, STEP block -3 and Scp1 inh -5.
`COc1ccc(CCNC(=O)C(=O)NCc2cccs2)cc1OC` gave DNMT1 inh -4, SUMO1-SIM PPI 2, LMPTP inh 0, STEP block 0 and Scp1 inh -14.
`COCCn1c(=O)[nH]c(=O)c2c1nc(-c1ccc(-c3ccc(Cl)cc3[N+](=O)[O-])o1)n2Cc1ccccc1` gave DNMT1 inh -41, SUMO1-SIM PPI -3, LMPTP inh 4, STEP block 1 and Scp1 inh -7.
`CCC1CCCCN1CCCNC(=O)CCC(=O)N1CCOc2ccccc21` (stereo not drawn) gave DNMT1 inh 2, SUMO1-SIM PPI -3, LMPTP inh -3, STEP block 3 and Scp1 inh -4.
For CN(c1ncc(C(F)(F)F)cc1Cl)N1C(=O)c2cccc([N+](=O)[O-])c2C1=O the results were DNMT1 inh -2, SUMO1-SIM PPI -2, LMPTP inh 2, STEP block 5 and Scp1 inh -5.
`O=C(/C(=N\Nc1ccccc1)Sc1nnnn1-c1ccccc1)c1ccccc1` gave DNMT1 inh 1, SUMO1-SIM PPI 3, LMPTP inh 2, STEP block -1 and Scp1 inh -14.
Screening C[n+]1cn(CC(O)COCc2ccccc2)c2ccccc21 (stereo not drawn) returned DNMT1 inh 9, SUMO1-SIM PPI 1, LMPTP inh -1, STEP block 8, Scp1 inh 71*, Scp-1 conf 71*, MG interference -16 and Scp-1 Tm shift -8.
For N#CCCN(C(=O)COC(=O)Cc1ccc(Br)cc1)c1ccccc1 the results were DNMT1 inh 5, SUMO1-SIM PPI -4, LMPTP inh 1, STEP block -2 and Scp1 inh 14.
Screening O=C(OC1CCOC1=O)c1ccc(Cl)c(S(=O)(=O)N2CCOCC2)c1 (stereo not drawn) returned DNMT1 inh 25, SUMO1-SIM PPI 10, LMPTP inh 5, STEP block 15, Scp1 inh 53*, Scp-1 conf 27 and MG interference -19.
Screening O=C(CCCCCNC(=O)c1ccccc1)N/N=C/c1ccco1 returned DNMT1 inh 19, SUMO1-SIM PPI -4, LMPTP inh 0, STEP block 0, Scp1 inh 52*, Scp-1 conf 32*, MG interference -11 and Scp-1 Tm shift -11.
COc1ccc(N2CCN(C(=O)CN(C)S(=O)(=O)c3cnc[nH]3)CC2)cc1 was read as DNMT1 inh 2, SUMO1-SIM PPI -5, LMPTP inh 1, STEP block -1, Scp1 inh 54*, Scp-1 conf -18 and MG interference -16.
`CCn1cc(S(=O)(=O)c2ccc(C)cc2)c(=O)c2cc(F)c(N3CCN(C)CC3)cc21` gave DNMT1 inh -1, SUMO1-SIM PPI 3, LMPTP inh 2, STEP block 0, Scp1 inh 61*, Scp-1 conf -25 and MG interference -22.
Screening CCCNC(=O)C1(C)CCCN(C(=O)c2cc(C)n(C(C)(C)C)n2)C1 (stereo not drawn) returned DNMT1 inh 2, SUMO1-SIM PPI 4, LMPTP inh 0 and STEP block 0.

Screening data from PubChem.
